High-throughput results: PubChem BioAssay, The Scripps Research Institute Molecular Screening Center
ARFGAP1 inh: inhibitors of rat ARFGAP1 | Q62848 | Arfgap1-stimulated ARF1 GTP hydrolysis, GDP FP detection | inhibition, % at 16.5 µM | 360,000 compounds, 0.26% hits;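 active means inhibition above a per-plate limit, mean inhibition of low control wells plus 3 SD, cut at about 25% in these data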
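Repeats: one replicate per compound; assay system: rat Arfgap1 catalytic domain, aa 1-136; times: enzyme reaction 120 min at 25 °C after 20 min preincubation; detection: FP of antibody-bound GDP Alexa 633 tracer, ex 620/em 688 nm; benchmarks: high control wells lacking Arfgap1, low control full reaction with DMSO; reagent: human ARF1(Δ1-17)-GTP substrate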
LEDGF integ inh: blocks HIV-1 LEDGF/p75-dependent DNA integration. TR-FRET IN-LEDGF/p75 DNA integration, Eu/Cy5. inhibition, % at 3.7 µM. 370,000 compounds, 0.64% hits;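 active means inhibition above the screen-wide mean plus 3 SD, cut at about 13% in these data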;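 further: signal is the Cy5 over europium emission ratio at 671 and 618 nm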
TDP2 inh: blocks human TDP2 phosphodiesterase activity | O95551 | recombinant TDP2, T5PNP hydrolysis, p-nitrophenol absorbance 415 nm | inhibition, % at 12.8 µM | 370,000 compounds, 0.34% hits;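 active means inhibition above the mean of all tested compounds plus 3 SD, set per campaign, cut at about 25% in these data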
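Material: recombinant human TDP2; quantity: TDP2 enzyme at 120 nM final; medium: Tris-HCl pH 7.5 with MgCl2; compound: single concentration, 12.8 µM nominal, with 1% DMSO; incubation: 2 h enzyme incubation at 37 °C; signal: epi absorbance; measure: percent inhibition; benchmarks: high control without enzyme, low control DMSO plus TDP2; repeats: singlicate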
UHRF1 MBD2 ctr: blocks human UHRF1 binding to methylated DNA | UHRF1 binding to methylated oligo, TR-FRET | inhibition, % at 4.4 µM | Q96T88 | 370,000 compounds, 0.75% hits; in the data active means inhibition above about 21%;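 further: UHRF1 SRA domain binding a hemimethylated CpG hairpin DNA probe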
Target sequence (Q96T88 whole entry, looked up, the tested form may be a part): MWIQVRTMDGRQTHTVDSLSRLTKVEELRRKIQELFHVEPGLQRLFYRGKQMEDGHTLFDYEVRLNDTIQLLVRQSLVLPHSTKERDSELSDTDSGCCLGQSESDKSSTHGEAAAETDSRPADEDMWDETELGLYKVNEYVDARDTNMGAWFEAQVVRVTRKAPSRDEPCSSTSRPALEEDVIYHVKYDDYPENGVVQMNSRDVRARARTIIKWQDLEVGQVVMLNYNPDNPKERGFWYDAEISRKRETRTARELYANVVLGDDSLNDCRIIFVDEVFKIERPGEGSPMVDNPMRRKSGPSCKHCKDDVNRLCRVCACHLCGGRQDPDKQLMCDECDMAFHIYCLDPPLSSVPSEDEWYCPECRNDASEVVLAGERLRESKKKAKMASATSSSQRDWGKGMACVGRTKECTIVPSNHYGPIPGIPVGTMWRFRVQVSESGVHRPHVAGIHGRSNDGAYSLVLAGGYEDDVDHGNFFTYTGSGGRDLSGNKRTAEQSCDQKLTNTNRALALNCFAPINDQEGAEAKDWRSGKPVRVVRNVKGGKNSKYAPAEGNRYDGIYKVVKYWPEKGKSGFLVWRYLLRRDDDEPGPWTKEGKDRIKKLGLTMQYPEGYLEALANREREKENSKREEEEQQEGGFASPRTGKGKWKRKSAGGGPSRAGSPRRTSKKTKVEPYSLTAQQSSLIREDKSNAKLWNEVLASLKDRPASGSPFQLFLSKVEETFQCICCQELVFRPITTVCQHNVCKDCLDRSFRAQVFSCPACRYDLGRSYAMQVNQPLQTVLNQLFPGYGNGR
ASAP1 GAP inh: ASAP1 ArfGAP inhibition; AID 624377; 360,000 compounds, 0.19% hits; Q9ULH1; inhibition, % at 16.5 µM; ASAP1-stimulated ARF1 GTP hydrolysis, GDP FP detection; in the data active means inhibition above about 25%
MBD2 DNA inh: inhibitors of human MBD2 binding to methylated oligonucleotide | Q9UBB5 | TR-FRET | inhibition, % at 4.4 µM | 370,000 compounds, 0.31% hits | AID 686964; in the data active means inhibition above about 13%
Each line names hits and unclear results; the compound was inactive in the other large screens. Most compounds without a hit are left out; they make up all but 2% or so of the library.

C=CCN1[C@@H](Cc2ccccc2)COc2cc(F)ccc2S1(=O)=O	none (no result: ARFGAP1 inh, ASAP1 GAP inh)
CCN(CC)C(=O)C1=C(C)N(Cc2ccc(OC)cc2)C(=O)C(CC(=O)NCCN2CCOCC2)C1 (centres undefined)	UHRF1 MBD2 ctr 22
C[C@H]1[C@@H](NC(=O)C2CCOC2)CC[C@@]23CCCN2C(=O)CCC[C@@H]13 (some centres undefined)	none (no result: ARFGAP1 inh, ASAP1 GAP inh)
Cc1ccc2c(c1)C1CS(=O)(=O)N(Cc3ccccc3)CN1C2 (centres undefined)	none (no result: ARFGAP1 inh, ASAP1 GAP inh)
Cn1c(C(=O)N2CCCC(C(=O)NCCCSC3CCCCC3)C2)cc2sccc21 (centres undefined)	UHRF1 MBD2 ctr 60.9
CC(=O)Nc1ccc(S(=O)(=O)Nc2cccc(-c3nc4cc(C)ccc4o3)c2)cc1	UHRF1 MBD2 ctr 21
CC(=O)N1CCc2c(sc(NC(=O)c3ccc([N+](=O)[O-])o3)c2C(N)=O)C1	ARFGAP1 inh 27
COc1ccc(N(C(=O)c2ccco2)C(C(=O)NC2CCCC2)c2ccncc2)cc1OC (centres undefined)	UHRF1 MBD2 ctr 23.1
COC(=O)c1sccc1NC(=O)c1csc(C)c1	UHRF1 MBD2 ctr 22
OCC[C@@H]1C[C@H](O)[C@@H](O)[C@@]2(OCc3cc(C(F)(F)F)ccc32)O1	UHRF1 MBD2 ctr 21.5
COc1cc(/C=C2/C(=O)N(c3ccc(C)c(C)c3)N=C2C)cc([N+](=O)[O-])c1O	none
OCCN(CCO)CC(O)COc1ccc2c(c1)OCO2 (centres undefined)	UHRF1 MBD2 ctr 67
Cc1ccc(NC(=S)NNC(=O)CSc2nc3ccccc3c(=O)n2-c2ccc(Cl)cc2)cc1	none (no result: ARFGAP1 inh, ASAP1 GAP inh)
CCN(CC)c1ccc(NC(=O)c2cc3c(C)nn(-c4ccccc4)c3s2)cc1	none (no result: ARFGAP1 inh, ASAP1 GAP inh)
COC(=O)[C@]1(C)CN(C(=O)OC(C)(C)C)C2=C1C(=O)C[C@](C)(C(=O)OC(C)(C)C)C2	none (no result: ARFGAP1 inh, ASAP1 GAP inh)
C[C@@]12C[C@@H]3C(=O)N(Cc4ccccc4)CC(=O)N3[C@@H]1N(S(=O)(=O)c1ccccc1)c1ccccc12	none (no result: ARFGAP1 inh, ASAP1 GAP inh)
Nc1c(C(=O)Nc2ccc(Br)cc2)sc2nc(-c3ccco3)ccc12	LEDGF integ inh 14.6
CC1CCN(CCc2nc3cc(NC(=O)COc4ccccc4)ccc3n2C)CC1	UHRF1 MBD2 ctr 26
CCOC(=O)N1CCN(C(=O)C[C@H]2C[C@@]3(C(=O)OC)C(=C[C@H](C(C)(C)C)O[C@@H]3C)N(CCc3ccc(OC)c(OC)c3)C2=O)CC1	none (no result: ARFGAP1 inh, ASAP1 GAP inh)
O=C(CCCCC(=O)NCc1cccs1)NCc1cccs1	UHRF1 MBD2 ctr 22.7
Nc1[nH]c(C(=O)c2ccccc2)c(-c2ccc(Br)cc2)c1C(=O)N1CCN(CCO)CC1	none (no result: ARFGAP1 inh, ASAP1 GAP inh)
COc1ccc2nccnc2c1[N+](=O)[O-]	UHRF1 MBD2 ctr 30
O=C(COC(=O)CNC(=O)c1ccc(Cl)cc1Cl)NC(=O)NC1CCCCC1	none
O=C(NCC1CCCO1)c1cc(-c2ccncc2)nc2ccccc12 (centres undefined)	none
O=S(=O)(c1ccccc1Br)N(Cc1cn(CC2CCCCC2)nn1)C1CC1	none (no result: ARFGAP1 inh, ASAP1 GAP inh)
O=[N+]([O-])c1cccc(NC(=S)N2CCCC2)c1	UHRF1 MBD2 ctr 26.5
Cc1ccccc1NC(=O)OCCN1CCCC12CCC(c1ccccc1)CC2 (centres undefined)	none (no result: ARFGAP1 inh, ASAP1 GAP inh)
O=C(Nc1ccccc1C(F)(F)F)NC1(C(=O)N2CCOCC2)CCCCC1	LEDGF integ inh 25, UHRF1 MBD2 ctr 34, MBD2 DNA inh 16
Cc1nc2ccccn2c1C(O)(c1ccccc1)c1ccccc1	none (no result: ARFGAP1 inh, ASAP1 GAP inh)
O=C(CSc1cc(Cl)ccc1Cl)NCCCn1ccnc1	none
CCCCCn1c(=O)[nH]c2cc(C(=O)N3CCN(CC)CC3)ccc2c1=O	UHRF1 MBD2 ctr 25
CCOc1ccc(S(=O)(=O)N2CCCC(C(=O)NCC3CCCO3)C2)cc1Cl (centres undefined)	UHRF1 MBD2 ctr 83
C[C@H](CO)N1C[C@H](C)[C@@H](CN(C)C(=O)c2cnccn2)Oc2cc(C#CCC3CCCC3)ccc2S1(=O)=O	UHRF1 MBD2 ctr 22.5
Cc1ccc(CSc2nnc(-c3cc(-c4ccc(F)cc4)n[nH]3)n2N)cc1	none (no result: ARFGAP1 inh, ASAP1 GAP inh)
O=C(NN1C(=O)CSC1=S)C(=O)NN1C(=O)CSC1=S	LEDGF integ inh 29
Cc1cccc(C)c1NC(=O)C1(NC(=O)Cn2cccc([N+](=O)[O-])c2=O)CCCCC1	UHRF1 MBD2 ctr 24
COCCNC(=O)/C(C#N)=C/c1ccc(-c2ccc(S(=O)(=O)N3CCOCC3)cc2)o1	UHRF1 MBD2 ctr 69
COc1ccc(CN2CC(C(=O)NCCCN3CCCCCC3)CC2=O)cc1 (centres undefined)	none
CCC(=O)OC1(C)C(=O)C=C2C=C(CCCC(=O)OC)OC=C2C1=O (centres undefined)	LEDGF integ inh 16
Cc1nc(NC(=O)COC(=O)[C@@H](NC(=O)c2ccco2)C(C)C)c(Cl)cc1Cl	UHRF1 MBD2 ctr 41.8
CC1=C(C(=O)N(C)C)CC(CC(=O)NCc2cccs2)C(=O)N1Cc1ccc(F)cc1 (centres undefined)	UHRF1 MBD2 ctr 24
CCCNC(=O)C[C@H]1CC[C@H]2[C@@H](COc3ccc(NC(=O)Nc4ccc(C#N)cc4)cc3C(=O)N2C)O1	none (no result: ARFGAP1 inh, ASAP1 GAP inh)
CC(C(=O)N(C)C1CCS(=O)(=O)C1)N1C(=O)/C(=C/c2cccs2)SC1=S (centres undefined)	none
COc1cccc(NS(=O)(=O)c2ccc3c(c2)C2C=CCC2C(c2ccc(C(=O)O)cc2)N3)c1 (centres undefined)	LEDGF integ inh 43.8
COCCn1cnc2c(c1=O)c1nc3ccccc3nc1n2/N=C/c1cccc(OC)c1	UHRF1 MBD2 ctr 24.4
COC(=O)[C@]12C[C@H](CC(=O)NCc3cccc4ccccc34)C(=O)N(Cc3cccc4ccccc34)C1=C[C@H](C1CCCC1)O[C@@H]2C	none (no result: ARFGAP1 inh, ASAP1 GAP inh)
CC(=O)c1ccc(OCc2cc([N+](=O)[O-])cc3c2OCOC3)cc1	UHRF1 MBD2 ctr 22.6
Cc1cccc(Nc2nc(-c3ccncc3)cs2)c1	none
COc1cc2c(cc1OC)C(C1C(=O)CC(C)CC1=O)N(C(=O)CCl)CC2 (centres undefined)	UHRF1 MBD2 ctr 32.0
O=C(Nc1cccc(-c2csc(Nc3ccc(Cl)cc3)n2)c1)c1cccc(C(F)(F)F)c1	none
O=C(NCC1CC1)c1ccc(-n2ccnc2)c2ccoc12	UHRF1 MBD2 ctr 25
COc1cccc(C#Cc2ccc3c(c2)O[C@H](CN(C)S(=O)(=O)c2ccccc2F)[C@H](C)CN([C@H](C)CO)S3(=O)=O)c1	UHRF1 MBD2 ctr 20.7
CCc1ccc(NC(=O)c2cccc(NC3=NC4CS(=O)(=O)CC4S3)c2)cc1 (centres undefined)	UHRF1 MBD2 ctr 26.6
Cc1ccc(OCc2ccc(C(=O)NCc3cccnc3)cc2)cc1C	none
CC(C)[C@@H](CO)N(Cc1cn(Cc2ccccc2)nn1)S(=O)(=O)c1ccccc1Br	none (no result: ARFGAP1 inh, ASAP1 GAP inh)
